Laboratory results reported in ChEMBL document CHEMBL5724801, “EUbOPEN Chemogenomics Library - Multiplex” (2024).
Several values for one entry are separate records, joined by “and”; a condition that tells them apart may be missing. Identical values can stand only once.

System: U2OS
Experiment: Multiplex assay against U2OS
Type: toxicity, cell-based
Settings: human
Summary of the method: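 At seeding, live cells were stained with Hoechst33342, BioTracker Green Microtubule Cytoskeleton Dye, MitoTracker Red and Annexin V Alexa Fluor 680. After compound addition they were imaged on a CQ1 microscope at 37°C and 5% CO2, and CellPathfinder machine-learning gating sorted them into Hoechst high-intensity objects or normal cells, with normal cells further split into healthy, pyknosed or fragmented nuclei and pyknosed cells into mitotic or apoptotic. Tubulin, mitochondrial-mass and membrane-permeability phenotypes are given as per cents of cells with healthy nuclei.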

[1] = 12 h, 1 µM, compound concentration 1 uM
[2] = 12 h, 10 µM, compound concentration 10 uM
[3] = 24 h, 1 µM, compound concentration 1 uM
[4] = 24 h, 10 µM, compound concentration 10 uM
[5] = 48 h, 1 µM, compound concentration 1 uM
[6] = 48 h, 10 µM, compound concentration 10 uM

For `COCCCN1CCC(NC(=O)c2cc(Cl)c(N)c3c2OCC3)CC1` [PRUCALOPRIDE], the “Population Apoptotic (%)” value [1] was 84% and 87%, the “Population Fragmented Nuclei (%)” value [1] was 30% and 21% and the “Population Healthy Nuclei (%)” value [1] was 63% and 71%. For the same compound, the “Population Hoechst High Intensity Objects (%)” value [1] was 1% and 0%, the “Population Membrane Permeable-Phenotype (%)” value [1] was 7% and 12% and the “Population Mitochondria Different-Phenotype (%)” value [1] was 3% and 7%. The “Population Mitotic Cells (%)” value [1] was 15% and 12%, the “Population Normal (%)” value [1] was 98% and 99% and the “Population Pyknosed Nuclei (%)” value [1] was 6% and 7%. The “Population Tubulin-Different-Phenotype (%)” value [1] was 4% and 8%, the “Total Cell Count” value [1] was 207 and 110 and the “Population Apoptotic (%)” value [2] was 68% and 47%. The “Population Fragmented Nuclei (%)” value [2] was 22% and 13%, the “Population Healthy Nuclei (%)” value [2] was 63% and 73% and the “Population Hoechst High Intensity Objects (%)” value [2] was 3% and 2%. For the same compound, the “Population Membrane Permeable-Phenotype (%)” value [2] was 4% and 1%, the “Population Mitochondria Different-Phenotype (%)” value [2] was 0% and 1% and the “Population Mitotic Cells (%)” value [2] was 31% and 52%. For the same compound, the “Population Normal (%)” value [2] was 96% and 97%, the “Population Pyknosed Nuclei (%)” value [2] was 13% and 12% and the “Population Tubulin-Different-Phenotype (%)” value [2] was 2% and 1%. The “Total Cell Count” value [2] was 238 and 140, the “Population Apoptotic (%)” value [3] was 80% and the “Population Fragmented Nuclei (%)” value [3] was 26% and 23%. For the same compound, the “Population Healthy Nuclei (%)” value [3] was 65% and 69%, the “Population Hoechst High Intensity Objects (%)” value [3] was 2% and 1% and the “Population Membrane Permeable-Phenotype (%)” value [3] was 5% and 8%. The “Population Mitochondria Different-Phenotype (%)” value [3] was 3% and 4%, the “Population Mitotic Cells (%)” value [3] was 20% and the “Population Normal (%)” value [3] was 97% and 98%. The “Population Pyknosed Nuclei (%)” value [3] was 8% and 7%, the “Population Tubulin-Different-Phenotype (%)” value [3] was 5% and 7% and the “Total Cell Count” value [3] was 247 and 132. The “Population Apoptotic (%)” value [4] was 87% and 77%, the “Population Fragmented Nuclei (%)” value [4] was 23% and 12% and the “Population Healthy Nuclei (%)” value [4] was 64% and 76%. For the same compound, the “Population Hoechst High Intensity Objects (%)” value [4] was 4% and 1%, the “Population Membrane Permeable-Phenotype (%)” value [4] was 5% and 3% and the “Population Mitochondria Different-Phenotype (%)” value [4] was 2%. For the same compound, the “Population Mitotic Cells (%)” value [4] was 12% and 22%, the “Population Normal (%)” value [4] was 95% and 98% and the “Population Pyknosed Nuclei (%)” value [4] was 12% and 11%. For the same compound, the “Population Tubulin-Different-Phenotype (%)” value [4] was 4% and 3%, the “Total Cell Count” value [4] was 280 and 161 and the “Population Apoptotic (%)” value [5] was 85% and 86%. The “Population Fragmented Nuclei (%)” value [5] was 20%, the “Population Healthy Nuclei (%)” value [5] was 73% and 67% and the “Population Hoechst High Intensity Objects (%)” value [5] was 3% and 2%. The “Population Membrane Permeable-Phenotype (%)” value [5] was 3% and 11%, the “Population Mitochondria Different-Phenotype (%)” value [5] was 1% and 6% and the “Population Mitotic Cells (%)” value [5] was 14% and 13%. The “Population Normal (%)” value [5] was 96% and 97%, the “Population Pyknosed Nuclei (%)” value [5] was 6% and 11% and the “Population Tubulin-Different-Phenotype (%)” value [5] was 3% and 9%. The “Total Cell Count” value [5] was 352 and 199, the “Population Apoptotic (%)” value [6] was 88% and 90% and the “Population Fragmented Nuclei (%)” value [6] was 17% and 11%. The “Population Healthy Nuclei (%)” value [6] was 69% and 79%, the “Population Hoechst High Intensity Objects (%)” value [6] was 1% and the “Population Membrane Permeable-Phenotype (%)” value [6] was 5% and 3%. The “Population Mitochondria Different-Phenotype (%)” value [6] was 2% and 3%, the “Population Mitotic Cells (%)” value [6] was 11% and 9% and the “Population Normal (%)” value [6] was 98%. The “Population Pyknosed Nuclei (%)” value [6] was 12% and 9%, the “Population Tubulin-Different-Phenotype (%)” value [6] was 2% and 1% and the “Total Cell Count” value [6] was 347 and 245.

With `CCC(=O)N1CCN(c2ccc(-n3c(=O)ccc4cnc5ccc(-c6cnc7ccccc7c6)cc5c43)cc2C(F)(F)F)CC1` [TORIN1] the “Population Apoptotic (%)” value [2] was 68% and 76%, the “Population Healthy Nuclei (%)” value [2] was 55% and 71% and the “Population Hoechst High Intensity Objects (%)” value [2] was 1% and 3%. For the same compound, the “Population Mitochondria Different-Phenotype (%)” value [2] was 7%, the “Population Normal (%)” value [2] was 98% and 96% and the “Population Tubulin-Different-Phenotype (%)” value [2] was 5% and 9%. For the same compound, the “Total Cell Count” value [2] was 288 and 109, the “Population Apoptotic (%)” value [4] was 77% and 73% and the “Population Healthy Nuclei (%)” value [4] was 54% and 72%. The “Population Hoechst High Intensity Objects (%)” value [4] was 1% and 2%, the “Population Mitochondria Different-Phenotype (%)” value [4] was 9% and the “Population Normal (%)” value [4] was 98% and 97%. For the same compound, the “Population Tubulin-Different-Phenotype (%)” value [4] was 5% and 3%, the “Total Cell Count” value [4] was 287 and 115 and the “Population Apoptotic (%)” value [6] was 78% and 82%. The “Population Healthy Nuclei (%)” value [6] was 44%, the “Population Hoechst High Intensity Objects (%)” value [6] was 7% and 2% and the “Population Normal (%)” value [6] was 93% and 97%. For the same compound, the “Population Tubulin-Different-Phenotype (%)” value [6] was 8% and 5% and the “Total Cell Count” value [6] was 300 and 147.

In the case of `CC(C)(C)c1ccc(S(=O)(=O)Nc2ccc(Cl)cc2C(=O)c2cc[n+]([O-])cc2)cc1` [VERCIRNON], the “Population Apoptotic (%)” value [1] is reported as 77% and 100%, the “Population Fragmented Nuclei (%)” value [1] is reported as 28% and 15% and the “Population Healthy Nuclei (%)” value [1] is reported as 61% and 79%. For the same compound, the “Population Hoechst High Intensity Objects (%)” value [1] was 1% and 0%, the “Population Membrane Permeable-Phenotype (%)” value [1] was 8% and the “Population Mitochondria Different-Phenotype (%)” value [1] was 5% and 4%. The “Population Mitotic Cells (%)” value [1] was 22% and 0%, the “Population Normal (%)” value [1] was 98% and 99% and the “Population Pyknosed Nuclei (%)” value [1] was 10% and 5%. The “Population Tubulin-Different-Phenotype (%)” value [1] was 4% and 3%, the “Total Cell Count” value [1] was 307 and 156 and the “Population Apoptotic (%)” value [2] was 77% and 50%. The “Population Fragmented Nuclei (%)” value [2] was 24% and 21%, the “Population Healthy Nuclei (%)” value [2] was 68% and 77% and the “Population Hoechst High Intensity Objects (%)” value [2] was 1% and 0%. The “Population Mitochondria Different-Phenotype (%)” value [2] was 2%, the “Population Mitotic Cells (%)” value [2] was 22% and 50% and the “Population Normal (%)” value [2] was 98% and 99%. For the same compound, the “Population Pyknosed Nuclei (%)” value [2] was 6% and 1%, the “Total Cell Count” value [2] was 266 and 123 and the “Population Apoptotic (%)” value [3] was 89% and 92%. The “Population Fragmented Nuclei (%)” value [3] was 25% and 18%, the “Population Healthy Nuclei (%)” value [3] was 67% and 74% and the “Population Hoechst High Intensity Objects (%)” value [3] was 1% and 0%. For the same compound, the “Population Membrane Permeable-Phenotype (%)” value [3] was 8% and 2%, the “Population Mitochondria Different-Phenotype (%)” value [3] was 5% and 4% and the “Population Mitotic Cells (%)” value [3] was 10% and 7%. For the same compound, the “Population Normal (%)” value [3] was 98% and 99%, the “Population Pyknosed Nuclei (%)” value [3] was 7% and the “Population Tubulin-Different-Phenotype (%)” value [3] was 4% and 2%. The “Total Cell Count” value [3] was 357 and 183, the “Population Apoptotic (%)” value [4] was 76% and 71% and the “Population Fragmented Nuclei (%)” value [4] was 21% and 22%. For the same compound, the “Population Healthy Nuclei (%)” value [4] was 72%, the “Population Hoechst High Intensity Objects (%)” value [4] was 2% and 1% and the “Population Mitochondria Different-Phenotype (%)” value [4] was 1%. For the same compound, the “Population Mitotic Cells (%)” value [4] was 23% and 28%, the “Population Normal (%)” value [4] was 97% and 98% and the “Population Pyknosed Nuclei (%)” value [4] was 5% and 4%. The “Total Cell Count” value [4] was 297 and 160, the “Population Apoptotic (%)” value [5] was 82% and 84% and the “Population Fragmented Nuclei (%)” value [5] was 19% and 15%. The “Population Healthy Nuclei (%)” value [5] was 73% and 75%, the “Population Hoechst High Intensity Objects (%)” value [5] was 3% and 4% and the “Population Membrane Permeable-Phenotype (%)” value [5] was 5% and 7%. The “Population Mitochondria Different-Phenotype (%)” value [5] was 3% and 2%, the “Population Mitotic Cells (%)” value [5] was 17% and 15% and the “Population Normal (%)” value [5] was 96% and 95%. For the same compound, the “Population Pyknosed Nuclei (%)” value [5] was 6% and 9%, the “Population Tubulin-Different-Phenotype (%)” value [5] was 4% and 2% and the “Total Cell Count” value [5] was 515 and 296. For the same compound, the “Population Apoptotic (%)” value [6] was 79% and 77%, the “Population Fragmented Nuclei (%)” value [6] was 18% and 26% and the “Population Healthy Nuclei (%)” value [6] was 75% and 65%. For the same compound, the “Population Hoechst High Intensity Objects (%)” value [6] was 1% and 2%, the “Population Membrane Permeable-Phenotype (%)” value [6] was 2% and 8% and the “Population Mitochondria Different-Phenotype (%)” value [6] was 1% and 5%. For the same compound, the “Population Mitotic Cells (%)” value [6] was 20% and 22%, the “Population Normal (%)” value [6] was 98% and 97% and the “Population Pyknosed Nuclei (%)” value [6] was 5% and 8%. The “Population Tubulin-Different-Phenotype (%)” value [6] was 1% and 11% and the “Total Cell Count” value [6] was 414 and 215.
